Paper PMC6045484 (ACS Omega, 2018)
Values after ≈ are worked out from the molar mass of the structure shown. “Also recorded” adds a separate entry of the source.

Legend:
P. falciparum (D6) = test: in vitro antimalarial activity, plasmodial LDH; assay type: cell-based, Plasmodium falciparum; settings: Plasmodium falciparum, D6, 72 h, read-out: P. falciparum (D6) IC50
P. falciparum (W2) = test: in vitro antimalarial activity, plasmodial LDH; assay type: cell-based, Plasmodium falciparum; settings: Plasmodium falciparum, W2, 72 h, read-out: P. falciparum (W2) IC50, CQ-resistant W2 strain, 72 h
In short: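 P. falciparum-infected erythrocytes (2% parasitemia, 2% hematocrit) in RPMI 1640 with 10% human serum and 60 μg/mL amikacin. Exposed to test compound dilutions for 72 h at 37 °C under 90% N2/5% O2/5% CO2. LDH measured with Malstat reagent (30 min, room temperature), then NBT/PES for 1 h in the dark, stopped with 5% acetic acid, read at 650 nm. IC50 from dose-response curves.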

[1] = test system: SK-MEL, KB, BT-549, SK-OV-3, VERO and LLC-PK1 cells; test: cytotoxicity, neutral red uptake assay; assay type: cell-based, mammalian; settings: highest test concentration 4760 ng/mL
In short: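 Cells seeded at 25 000/well and allowed 24 h to reach confluence. Test compound was then added and incubated 48 h. Viable cells were counted by a modified neutral red uptake method. The panel was four human cancer lines and two noncancerous mammalian kidney lines. Doxorubicin served as positive control and DMSO as negative control.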

[2] = test system: P. berghei (sensitive strain); test: blood-schizontocidal activity against P. berghei infection in mice; assay type: in vivo, Plasmodium berghei; settings: Swiss mice
In short: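 Swiss mice of either sex (about 15–20 g, same age), six per group, inoculated intraperitoneally on day 0 with 1 × 10^7 infected erythrocytes from a donor mouse. Oral test compound at 100, 50, 25 or 10 mg/kg, CQ diphosphate (10 mg/kg/day × 4) or vehicle started 4 h later, on D0 to D+3. Giemsa tail-blood smears on D+4 and D+7. Curative: parasites eliminated, no relapse, all mice surviving to D+60.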

[3] = test system: L. donovani promastigotes; test: in vitro antileishmanial activity, alamarBlue assay; assay type: cell-based, Leishmania donovani; settings: Leishmania donovani, 48 h; for IC50: read-out: L. donovani IC50, promastigotes, 48 h; for IC90: read-out: L. donovani IC90, promastigotes, 48 h
C. albicans ATCC90028 = test: in vitro antifungal activity; assay type: cell-based, Candida albicans; settings: Candida albicans; for IC50: ATCC90028, read-out: C. albicans IC50; for MFC: ATCC90028, read-out: C. albicans MFC; for MIC: ATCC90028, read-out: C. albicans MIC
In short: (§1)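 Modified NCCLS broth method in Sabouraud dextrose. Inoculum set by OD630 to 1.5 × 10^3 CFU/mL. Test compound serially diluted in 20% DMSO/saline, duplicate wells, up to 20 μg/mL. Incubated 70–74 h at 35 °C; 530 nm read before and after. IC50 is 50% growth inhibition; MIC is no detectable growth. MFC from clear wells subcultured on agar. Amphotericin B control.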

C. neoformans ATCC90113 = test: in vitro antifungal activity; assay type: cell-based, Cryptococcus neoformans; settings: Cryptococcus neoformans; for IC50: ATCC90113, read-out: C. neoformans IC50; for MFC: ATCC90113, read-out: C. neoformans MFC; for MIC: ATCC90113, read-out: C. neoformans MIC
In short: as §1

A. fumigatus ATCC 90906 = test: in vitro antifungal activity; assay type: cell-based, Aspergillus fumigatus; settings: Aspergillus fumigatus; for IC50: ATCC90906, read-out: A. fumigatus IC50; for MFC: ATCC90906, read-out: A. fumigatus MFC; for MIC: ATCC90906, read-out: A. fumigatus MIC
In short: as §1

SA (ATCC29213) = test: in vitro antibacterial activity; assay type: cell-based; settings: Staphylococcus aureus; for IC50: ATCC29213, read-out: IC50 (concentration that affords 50% growth inhibition), SA; for MBC: ATCC29213, read-out: MBC (minimum bactericidal concentration), SA; for MIC: ATCC29213, read-out: MIC, SA
In short: (§2)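 Test compound serially diluted in 20% DMSO/saline and plated in duplicate, up to 20 μg/mL. Inoculum in cation-adjusted Mueller–Hinton broth, pH 7.3, set by OD630 to 5 × 10^5 CFU/mL. Incubated 16–20 h at 35 °C; 530 nm read before and after. IC50 is 50% growth inhibition; MIC is no detectable growth. MBC from clear wells subcultured on agar. Ciprofloxacin control.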

MRSA (ATCC33591) = test: in vitro antibacterial activity; assay type: cell-based, methicillin-resistant Staphylococcus aureus; settings: Staphylococcus aureus, ATCC33591|MRSA, read-out: MIC, MRSA
In short: as §2

[4] = test system: M. intracellulare (ATCC23068); test: in vitro antibacterial activity, modified alamarBlue procedure; assay type: cell-based, Mycobacterium intracellulare; settings: Mycobacterium intracellulare; for IC50: ATCC23068, read-out: IC50 (concentration that affords 50% growth inhibition), M. intracellulare; for MBC: ATCC23068, read-out: MBC (minimum bactericidal concentration), M. intracellulare; for MIC: ATCC23068, read-out: MIC, M. intracellulare
In short: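 Modified alamarBlue microplate method. Test compound serially diluted in 20% DMSO/saline, duplicate wells, up to 20 μg/mL. Inoculum 2.0 × 10^6 CFU/mL in Middlebrook 7H9 with OADC, pH 7.3, containing 5% alamarBlue. Incubated 70–74 h at 37 °C, 10% CO2; fluorescence 544ex/590em read before and after. MIC: no blue-to-pink change. MBC by subculturing blue wells on agar. Ciprofloxacin control.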

Compound	IC50 (P. falciparum (D6))	IC50 (P. falciparum (W2))	cytotoxicity CTX [1]	P. berghei blood-schizontocidal activity (mice cured/treated) ([2]; 100 mg/kg/day × 4, oral)	IC50 (C. albicans ATCC90028)	MFC (C. albicans ATCC90028)	MIC (C. albicans ATCC90028)	IC50 (C. neoformans ATCC90113)	MFC (C. neoformans ATCC90113)	MIC (C. neoformans ATCC90113)	IC50 (A. fumigatus ATCC 90906)	MFC (A. fumigatus ATCC 90906)	MIC (A. fumigatus ATCC 90906)	IC50 (SA (ATCC29213))	MBC (SA (ATCC29213))	MIC (SA (ATCC29213))	MIC (MRSA (ATCC33591))	IC50 [4]	MBC [4]	MIC [4]	also measured
CCCCOc1c(OC)cc(NC(C)CCCN)c2nc(C(C)(C)C)cc(C)c12 (stereo not shown) [compound 50, N^4-(5-Butoxy-2-tert-butyl-6-methoxy-4-methylquinolin-8-yl)pentane-1,4-diamine]	2.2 µg/mL (≈ 5.48 µM)	0.98 µg/mL (≈ 2.44 µM)	NC (NC, not cytotoxic up to 4760 ng/mL (4.76 μg/mL))	curative (6/6)	15 µg/mL (≈ 37.4 µM)	> 20 µg/mL	> 20 µg/mL	0.58 µg/mL (≈ 1.44 µM)	2.5 µg/mL (≈ 6.23 µM)	1.25 µg/mL (≈ 3.11 µM)	14.7 µg/mL (≈ 36.6 µM)	> 20 µg/mL	> 20 µg/mL	3.49 µg/mL (≈ 8.69 µM)	10 µg/mL (≈ 24.9 µM)	5 µg/mL (≈ 12.5 µM)	5 µg/mL (≈ 12.5 µM)	5.97 µg/mL (≈ 14.9 µM)	20 µg/mL (≈ 49.8 µM)	10 µg/mL (≈ 24.9 µM)	P. berghei blood-schizontocidal activity (mice cured/treated) ([2]; 50 mg/kg/day × 4, oral): suppressive activity; also recorded: active (4/6); IC50 [3]: 1.5 µg/mL (≈ 3.74 µM); IC90 [3]: 3.65 µg/mL (≈ 9.09 µM)
CCCCCOc1c(OC)cc(NC(C)CCCN)c2nc(C(C)(C)C)cc(C)c12 (stereo not shown) [compound 51, N^4-(5-Pentyloxy-2-tert-butyl-6-methoxy-4-methylquinolin-8-yl)pentane-1,4-diamine]	4.5 µg/mL (≈ 10.8 µM)	3.8 µg/mL (≈ 9.14 µM)	NC (NC, not cytotoxic up to 4760 ng/mL (4.76 μg/mL))	inactive (0/6)	> 20 µg/mL	> 20 µg/mL	> 20 µg/mL	4.45 µg/mL (≈ 10.7 µM)	20 µg/mL (≈ 48.1 µM)	20 µg/mL (≈ 48.1 µM)	> 20 µg/mL	> 20 µg/mL	> 20 µg/mL	18.9 µg/mL (≈ 45.5 µM)	> 20 µg/mL	> 20 µg/mL	20 µg/mL (≈ 48.1 µM)	10.8 µg/mL (≈ 25.9 µM)	20 µg/mL (≈ 48.1 µM)	20 µg/mL (≈ 48.1 µM)	IC50 [3]: 16.2 µg/mL (≈ 38.9 µM); IC90 [3]: 23.9 µg/mL (≈ 57.4 µM)
CCCCCOc1c(OC)cc(NC(C)CCCNC(=O)C(N)CCCCN)c2nc(C(C)(C)C)ccc12 (stereo not shown) [compound 92, 2,6-Diamino-N-(4-(2-tert-butyl-6-methoxy-5-(pentyloxy)quinolin-8-ylamino)-pentyl)hexanamide]	0.11 µg/mL (≈ 0.208 µM)	0.052 µg/mL (≈ 0.0982 µM)	NC (NC, not cytotoxic up to 4760 ng/mL (4.76 μg/mL))	100% cure and curative (6/6)	> 20 µg/mL	> 20 µg/mL	> 20 µg/mL	10.9 µg/mL (≈ 20.5 µM)	> 20 µg/mL	> 20 µg/mL	> 20 µg/mL	> 20 µg/mL	> 20 µg/mL	> 20 µg/mL	> 20 µg/mL	> 20 µg/mL	> 20 µg/mL	> 20 µg/mL	> 20 µg/mL	> 20 µg/mL	P. berghei blood-schizontocidal activity (mice cured/treated) ([2]; 25 mg/kg/day × 4, oral): inactive (0/6); P. berghei blood-schizontocidal activity (mice cured/treated) ([2]; 50 mg/kg/day × 4, oral): suppressive activity; also recorded: active (4/6)
